The source made the active and inactive calls. The rule behind the calls is not given here.
Columns and labels:
L6 = test: Cytotoxicity against rat L6 cells after 72 hrs by Alamar blue assay; assay type: cell-based
In short: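 Rat skeletal myoblast L6 cells, growth inhibition; IC50 as average of at least 2 measurements.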

Procathepsin L = Procathepsin L (Homo sapiens, UniProt P07711); test: Inhibition of human CatL using Cbz-Phe-Arg-AMC as substrate measured over 30 mins by fluorimetric method
[1] = Selectivity index, ratio of Ki for human CatL to Ki for Trypanosoma brucei rhodesiense rhodesain
In short: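 Ki from IC50 via Cheng–Prusoff in fluorescence-based protease assay; index = Ki(hCatL)/Ki(RD); Ki as average of two measurements, each in duplicate.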

[2] = test system: Trypanosoma brucei rhodesiense; test: Antitrypanosomal activity against bloodstream form of Trypanosoma brucei rhodesiense STIB 900 assessed as parasite growth inhibition after 72 hrs by Alamar blue assay; assay type: functional
In short: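 T. b. rhodesiense STIB900 bloodstream trypomastigotes; cell-growth inhibition read by Alamar blue; IC50 as average of at least 2 measurements.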

Rhodesain = Rhodesain (Trypanosoma brucei rhodesiense, UniProt Q95PM0); test: Inhibition of Trypanosoma brucei rhodesiense rhodesain using Cbz-Phe-Arg-AMC as substrate by fluorimetric method
Chain of Rhodesain (Q95PM0 whole entry): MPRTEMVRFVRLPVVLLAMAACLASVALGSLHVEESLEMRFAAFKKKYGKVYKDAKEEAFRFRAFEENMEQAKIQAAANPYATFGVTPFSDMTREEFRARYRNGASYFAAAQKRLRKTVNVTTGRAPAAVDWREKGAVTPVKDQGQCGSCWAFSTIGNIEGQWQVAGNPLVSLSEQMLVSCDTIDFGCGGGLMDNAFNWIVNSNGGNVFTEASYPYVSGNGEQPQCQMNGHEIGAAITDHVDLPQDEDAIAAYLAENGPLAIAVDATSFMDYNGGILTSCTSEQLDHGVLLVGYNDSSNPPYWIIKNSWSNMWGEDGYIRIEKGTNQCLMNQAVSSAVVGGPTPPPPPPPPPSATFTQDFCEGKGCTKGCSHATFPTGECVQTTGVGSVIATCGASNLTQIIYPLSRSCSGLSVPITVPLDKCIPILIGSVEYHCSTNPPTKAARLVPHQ
In short: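 Fluorescence-based protease assay. IC50 was converted to Ki by the Cheng-Prusoff equation. Values are the average of two measurements, each run in duplicate.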

[3] = Selectivity index, ratio of IC50 for rat L6 cells to IC50 for bloodstream form of Trypanosoma brucei rhodesiense STIB 900; assay type: toxicity; settings: for selectivity ratio: L6 cells, read-out: Ratio IC50
In short: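 Ratio of L6 cell IC50 to T. b. rhodesiense STIB900 trypomastigote IC50.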

[4] = test system: Trypanosoma brucei rhodesiense; test: Antitrypanosomal activity against bloodstream form of Trypanosoma brucei rhodesiense STIB 900 assessed as parasite growth inhibition incubated for 24 to 48 hrs followed by 72 hrs recovery by Alamar blue assay; assay type: functional
[5] = Drug uptake in bloodstream form of Trypanosoma brucei rhodesiense STIB 900 infected NMRI mouse blood at 25 mg/kg, ip bid administered for 4 consecutive days starting 3 days post infection measured at 16 hrs post last dose; assay type: ADME, organism-based; settings: read-out: Drug uptake
[6] = Drug uptake in bloodstream form of Trypanosoma brucei rhodesiense STIB 900 infected NMRI mouse blood at 25 mg/kg, ip bid administered for 4 consecutive days starting 3 days post infection measured at 4 hrs post last dose; assay type: ADME, organism-based; settings: read-out: Drug uptake
[7] = Drug uptake in bloodstream form of Trypanosoma brucei rhodesiense STIB 900 infected NMRI mouse blood at 25 mg/kg, ip bid administered for 4 consecutive days starting 3 days post infection measured at 1 hr post last dose; assay type: ADME, organism-based; settings: read-out: Drug uptake
[8] = test system: Trypanosoma brucei rhodesiense; test: Antitrypanosomal activity against bloodstream form of Trypanosoma brucei rhodesiense STIB 900 infected in NMRI mouse assessed as reduction of parasitemia at 25 mg/kg, ip bid administered for 4 consecutive days starting 3 days post infection measured 24 hrs post last dose; assay type: functional, organism-based
In short: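 Mice infected with T. b. rhodesiense STIB900 (acute model); dosing from day 3 post-infection on four consecutive days, 25 mg kg⁻¹ i.p. twice daily, 0.1 mL/10 g; three infected-untreated controls; parasitaemia monitored by tail-snip blood smears twice weekly for two weeks, then weekly to day 60; relapse day recorded post-infection.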

[9] = biological target: Rhodesain (Trypanosoma brucei rhodesiense) (UniProt Q95PM0); test: Inhibition of Trypanosoma brucei rhodesiense rhodesain at 20 uM using Cbz-Phe-Arg-AMC as substrate by fluorimetric method relative to control
Chain of Rhodesain (Trypanosoma brucei rhodesiense) (Q95PM0 1-450): as the sequence (Q95PM0 whole entry) above

MDR1 = test: Efflux ratio of permeability across pig LLC-PK1 cells expressing human MDR1 at 1 uM after 3.5 hrs by LC-MS/MS analysis; assay type: ADME, cell-based, Sus scrofa
In short: (§1)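 Porcine kidney LLC-PK1 cells stably transfected with human ABCB1 (MDR1) or mouse Abcb1a (Mdr1a). Cells were grown with 10% FCS and 100 ng/mL colchicine and seeded on permeable inserts, then assayed on day 4. Compound was added at 1 μM to the apical or basolateral side, and transport was run in both directions in triplicate at 37 °C, 5% CO2. Donor and receiver were sampled at 3.5 h and quantified by LC–MS/MS. Lucifer yellow was used as the monolayer tightness control.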

[10] = test system: Trypanosoma brucei brucei; test: Antitrypanosomal activity against Trypanosoma brucei brucei TC 221 assessed as parasite growth inhibition after 72 hrs by Alamar blue assay; assay type: functional; settings: TC 221, 72 h
Mdr1a = test: Efflux ratio of permeability across pig LLC-PK1 cells expressing mouse Mdr1a at 1 uM after 3.5 hrs by LC-MS/MS analysis; assay type: ADME, cell-based, Sus scrofa; in short: as §1
[11] = Trypanosoma brucei, STIB 900, 72 h

Chain of Procathepsin L (P07711 whole entry): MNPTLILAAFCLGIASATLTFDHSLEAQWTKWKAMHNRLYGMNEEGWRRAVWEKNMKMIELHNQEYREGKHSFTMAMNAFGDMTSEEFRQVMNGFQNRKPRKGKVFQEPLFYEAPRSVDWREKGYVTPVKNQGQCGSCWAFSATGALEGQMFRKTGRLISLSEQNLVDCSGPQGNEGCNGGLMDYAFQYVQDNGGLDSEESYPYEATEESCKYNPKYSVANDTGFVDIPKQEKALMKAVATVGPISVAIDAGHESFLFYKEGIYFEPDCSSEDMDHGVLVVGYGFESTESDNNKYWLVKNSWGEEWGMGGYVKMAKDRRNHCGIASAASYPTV

Row | Structure (SMILES) | IC50 (L6; Rattus norvegicus, L6, 72 h) [µM] | Ki (Procathepsin L) [µM] | Ratio Ki [1] | IC50 [2, 11] [µM] | Ki (Rhodesain) [µM] | selectivity ratio [3] | other results
1 | CS(=O)(=O)c1ccc2c(c1)C(=O)N[C@H](C(=O)NC1(C#N)CC1)Cc1ccc(c(Cl)c1)OC/C=C/CO2 | > 100 | 0.0037 | 0.6 | 0.332 | 0.0061 | – | –
2 | N#CC1(NC(=O)[C@@H]2Cc3ccc(c(-c4cncnc4)c3)OCCCCOc3cc(C(F)(F)F)ccc3C(=O)N2)CC1 | > 100 | 6.39 | – | 0.509 | > 20 | – | –
3 | N#CC1(NC(=O)[C@@H]2Cc3ccc(c(Cl)c3)OCC#CCOc3c(F)cc(F)cc3C(=O)N2)CC1 (single isomer, unassigned; atropisomer 2) [listing 1 of 2 here] | – | – | 0.3 | – | – | – | –
4 | N#CC1(NC(=O)[C@@H]2Cc3ccc(c(I)c3)OCCCCOc3cc(C(F)(F)F)ccc3C(=O)N2)CC1 | 56.8 | 0.0058 | 0.1 | 0.03 | 0.0574 | 1890 | –
5 | CS(=O)(=O)c1ccc2c(c1)C(=O)N[C@H](C(=O)NC1(C#N)CC1)Cc1ccc(c(Cl)c1)OC[C@H]1O[C@@H]1CO2 (mixture of isomers) | 84.7 | 0.0046 | 0.03 | 16.9 | 0.135 | 5 | –
6 | Cn1cc(-c2cc3ccc2OCCCCOc2cc(C(F)(F)F)ccc2C(=O)N[C@H](C(=O)NC2(C#N)CC2)C3)cn1 | > 100 | 0.676 | 0.8 | 0.019 | 0.87 | – | –
7 | N#CC1(NC(=O)[C@@H]2Cc3ccc(c(I)c3)OC/C=C/COc3ccccc3C(=O)N2)CC1 | – | – | – | – | 0.0025 | – | –
8 | N#CC1(NC(=O)[C@@H]2Cc3ccc(c(Cl)c3)OC/C=C/COc3cc(C(F)(F)F)ccc3C(=O)N2)CC1 | 37 | 0.0024 | 0.1 | 0.002 | 0.0202 | 18500 | growth inhibition (GI) [4]: Active
9 | N#CC1(NC(=O)[C@@H]2Cc3ccc(c(Cl)c3)OC/C=C/COc3ccc(-c4ccc(F)cc4)cc3C(=O)N2)CC1 (mixture of isomers) | 45.3 | 0.0155 | 7.8 | 0.347 | 0.002 | 131 | –
10 | CSc1ccc2c(c1)C(=O)N[C@H](C(=O)NC1(C#N)CC1)Cc1ccc(c(Cl)c1)OC/C=C/CO2 | – | – | – | – | – | – | concentration at 16 h [5]: < 10 ng/mL; concentration at 4 h [6]: 66.4 ng/mL; concentration at 1 h [7]: 951 ng/mL; Activity [8]: inactive
11 | N#CC1(NC(=O)[C@@H]2Cc3ccc(c(Cl)c3)OC/C=C/COc3cc4ccccc4cc3C(=O)N2)CC1 (mixture of isomers) | 43.8 | 0.0012 | 1.2 | 0.0005 | 0.001 | 87600 | –
12 | Cc1cc2nn1CC/C=C/COc1ccc(cc1Cl)C[C@@H](C(=O)NC1(C#N)CC1)NC2=O (mixture of isomers) | > 100 | 0.0403 | 0.8 | 0.006 | 0.0524 | – | –
13 | N#CC1(NC(=O)[C@@H]2Cc3ccc(c(Cl)c3)OC/C=C/Cn3c(=O)c(cc4cc(Cl)ccc43)C(=O)N2)CC1 (mixture of isomers) | 16.2 | 0.274 | 0.9 | 0.008 | 0.299 | 2020 | –
14 | N#CC1(NC(=O)[C@@H]2Cc3ccc(c(Cl)c3)OC/C=C/COc3cc(-c4cnn(C(F)F)c4)ccc3C(=O)N2)CC1 (mixture of isomers) | 44.3 | 0.0074 | 1.4 | 0.336 | 0.0054 | 132 | –
15 | N#CC1(NC(=O)[C@@H]2Cc3ccc(c(Cl)c3)OC/C=C/COc3c(F)cc(F)cc3C(=O)N2)CC1 | – | – | – | – | – | – | growth inhibition (GI) [4]: Active
16 | N#CC1(NC(=O)[C@@H]2Cc3ccc(c(Cl)c3)OCC#CCOc3c(F)cc(F)cc3C(=O)N2)CC1 (single isomer, unassigned; atropisomer 2) [listing 2 of 2 here] | – | 0.0012 | – | – | 0.0048 | – | IC50 (L6; l6): 47.1 µM; Ratio IC50 [3]: 11775; IC50 [2]: 0.004 µM
17 | N#CC1(NC(=O)[C@@H]2Cc3ccc(c(Cl)c3)OC/C=C/COc3cc(-c4ccc(Cl)nc4)ccc3C(=O)N2)CC1 (mixture of isomers) | 6.49 | 0.0073 | 2.4 | 0.338 | 0.003 | 19 | –
18 | N#CC1(NC(=O)[C@@H]2Cc3ccc(c(-c4cc[nH]n4)c3)OCCCCOc3cc(C(F)(F)F)ccc3C(=O)N2)CC1 | > 100 | 1.36 | – | 0.14 | – | – | inhibition [9]: 45%
19 | N#CC1(NC(=O)[C@@H]2Cc3ccc(c(Cl)c3)OCC#CCOc3c(F)cc(F)cc3C(=O)N2)CC1 (single isomer, unassigned; atropisomer 1) [listing 1 of 2 here] | – | – | 0.3 | – | – | – | –
20 | CC(C)(C)c1cc2nn1CC/C=C/COc1ccc(cc1Cl)C[C@@H](C(=O)NC1(C#N)CC1)NC2=O | 38.5 | 0.0023 | 0.1 | 0.0006 | 0.018 | 64200 | –
21 | N#CC1(NC(=O)[C@@H]2Cc3ccc(c(Cl)c3)OC/C=C/CCn3nc(cc3C3CC3)C(=O)N2)CC1 | 60.6 | 0.0025 | 0.1 | 0.005 | 0.0172 | 12100 | growth inhibition (GI) [4]: Active
22 | N#CC1(NC(=O)[C@@H]2Cc3ccc(c(Cl)c3)OCCCCOc3cc4c(cc3C(=O)N2)CCCC4)CC1 | – | 0.003 | – | – | 0.026 | – | efflux ratio at 3.5 h, 1 µM (MDR1): 26; IC50 [10]: 0.001 µM; efflux ratio at 3.5 h, 1 µM (Mdr1a): 38
23 | N#CC1(NC(=O)[C@@H]2Cc3ccc(c(Cl)c3)OC/C=C/COc3ccccc3C(C(F)(F)F)N2)CC1 (some centres undefined) | – | 0.443 | – | 9.5 | 0.258 | – | –
24 | N#CC1(NC(=O)[C@@H]2Cc3ccc(c(Cl)c3)OC/C=C/CCn3nc(cc3-c3ccccc3)C(=O)N2)CC1 | 40 | 0.0557 | 11 | 0.0006 | 0.0052 | 66700 | –
25 | N#CC1(NC(=O)[C@@H]2Cc3ccc(c(Cl)c3)OCC#CCOc3c(F)cc(F)cc3C(=O)N2)CC1 (single isomer, unassigned; atropisomer 1) [listing 2 of 2 here] | 45.6 | 0.0241 | – | 0.008 | 0.0806 | – | Ratio IC50 [3]: 5700
26 | N#CC1(NC(=O)[C@@H]2Cc3ccc(c(I)c3)OC/C=C/COc3cc(C(F)(F)F)ccc3C(=O)N2)CC1 (mixture of isomers) | 30.2 | 0.0056 | 0.6 | 0.3 | 0.0087 | 101 | –
27 | N#CC1(NC(=O)[C@@H]2Cc3ccc(c(-c4cccnc4)c3)OCCCCOc3ccccc3C(=O)N2)CC1 | > 100 | 0.997 | 1.2 | 1.93 | 0.837 | – | –
28 | N#CC1(NC(=O)[C@@H]2Cc3ccc(c(-c4cc[nH]n4)c3)OCCCCOc3ccccc3C(=O)N2)CC1 | 86.5 | 1.11 | 1 | 1.23 | 1.09 | 70 | –
29 | N#CC1(NC(=O)[C@@H]2Cc3ccc(c(-c4cccnc4)c3)OCCCCOc3cc(C(F)(F)F)ccc3C(=O)N2)CC1 | 72.2 | 0.824 | 1.1 | 0.018 | 0.751 | 4010 | –
30 | N#CC1(NC(=O)[C@@H]2Cc3ccc(c(Cl)c3)OC/C=C/Cn3cccc(c3=O)C(=O)N2)CC1 | > 100 | > 20 | – | 47.8 | > 20 | – | –

— ChEMBL document CHEMBL4043299, “Repurposing a Library of Human Cathepsin L Ligands: Identification of Macrocyclic Lactams as Potent Rhodesain and Trypanosoma brucei Inhibitors” (J Med Chem, 2018)
